From ChEMBL document CHEMBL4823260, “From High-Throughput Screening to Target Validation: Benzo[d]isothiazoles as Potent and Selective Agonists of Human Transient Receptor Potential Cation Channel Subfamily M Member 5 Possessing In Vivo Gastrointestinal Prokinetic Activity in Rodents” (J Med Chem, 2021)
Values after ≈ are worked out from the molar mass of the structure shown.

Assays:
[1] = target: Transient receptor potential cation channel subfamily V member 4 (Homo sapiens, UniProt Q9HBA0); test: Agonist activity at human TRPV4 expressed in HEK cells assessed as increase in GSK1016790A-induced intracellular calcium level measured after 1 hr by FLIPR assay; assay type: cell-based
[2] = target: T1, Transient receptor potential cation channel subfamily M member 5 (Mus musculus, UniProt Q9JJH7); test: Agonist activity at mouse TRPM5 expressed in CHO-K1 cells maintained at 80 mV final holding potential by syncroPatch assay; assay type: cell-based
T1 sequence (Q9JJH7 whole entry): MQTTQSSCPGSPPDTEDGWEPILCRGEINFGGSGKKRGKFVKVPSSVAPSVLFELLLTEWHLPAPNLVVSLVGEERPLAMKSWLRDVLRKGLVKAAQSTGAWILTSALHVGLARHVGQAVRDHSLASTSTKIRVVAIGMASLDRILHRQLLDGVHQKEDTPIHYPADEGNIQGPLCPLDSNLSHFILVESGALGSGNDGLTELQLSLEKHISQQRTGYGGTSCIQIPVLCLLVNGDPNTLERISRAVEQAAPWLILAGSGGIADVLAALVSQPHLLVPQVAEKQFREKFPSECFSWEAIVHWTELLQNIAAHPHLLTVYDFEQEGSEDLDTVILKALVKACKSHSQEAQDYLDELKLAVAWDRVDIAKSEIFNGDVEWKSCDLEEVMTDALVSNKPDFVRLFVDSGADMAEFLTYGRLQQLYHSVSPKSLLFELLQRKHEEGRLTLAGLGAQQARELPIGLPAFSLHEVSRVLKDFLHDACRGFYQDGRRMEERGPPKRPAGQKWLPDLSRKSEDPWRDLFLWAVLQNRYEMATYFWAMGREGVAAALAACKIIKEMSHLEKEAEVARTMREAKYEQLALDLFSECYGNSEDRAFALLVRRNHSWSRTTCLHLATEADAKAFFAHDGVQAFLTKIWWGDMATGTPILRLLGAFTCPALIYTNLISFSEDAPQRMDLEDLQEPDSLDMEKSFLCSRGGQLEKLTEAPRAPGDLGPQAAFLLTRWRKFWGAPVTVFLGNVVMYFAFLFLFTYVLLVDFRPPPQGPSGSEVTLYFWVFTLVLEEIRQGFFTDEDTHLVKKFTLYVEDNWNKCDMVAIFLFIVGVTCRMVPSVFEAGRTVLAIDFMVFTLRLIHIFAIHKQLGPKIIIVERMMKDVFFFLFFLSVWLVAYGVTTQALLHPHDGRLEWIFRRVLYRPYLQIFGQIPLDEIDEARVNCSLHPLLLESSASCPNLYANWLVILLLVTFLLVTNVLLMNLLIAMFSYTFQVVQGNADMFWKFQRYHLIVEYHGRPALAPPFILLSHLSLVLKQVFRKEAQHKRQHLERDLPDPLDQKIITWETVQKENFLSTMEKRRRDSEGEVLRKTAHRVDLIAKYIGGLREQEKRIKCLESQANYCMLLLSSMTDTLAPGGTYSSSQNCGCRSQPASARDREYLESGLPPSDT
Procedure, shortened: (§1)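 SyncroPatch 384 whole-cell recording at rt on CHO-K1 cells stably expressing human or mouse TRPM5. Intracellular solution had 2 mM Na-ATP and 5 μM free Ca2+. Cumulative doses 0.03–31.6 μM in 0.5% DMSO, 150 s each after 180 s vehicle. Current measured at the end of the +80 mV step, normalized to vehicle; pEC50 is the mean of ≥2 independent experiments.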

[3] = target: Transient receptor potential cation channel subfamily M member 4 (Homo sapiens, UniProt Q8TD43); test: Agonist activity at human TRPM4 expressed in CHO cells assessed as change in membrane potential by FLIPR assay
[4] = Intrinsic clearance in mouse liver microsomes assessed per mg protein incubated up to 30 mins in presence of NADPH by LC-MS/MS analysis; assay type: ADME, Microsome
[5] = target: Transient receptor potential cation channel subfamily V member 1 (Homo sapiens, UniProt Q8NER1); test: Agonist activity at human TRPV1 expressed in CHO cells assessed as increase in capsaicin-induced intracellular calcium level measured after 1 hr by FLIPR assay; assay type: cell-based
Procedure, shortened: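 CHO cells stably expressing hTRPV1, plated at 10,000/well 24 h before the assay. Loaded with calcium-6 dye plus 2.5 mM probenecid for 1 h at 37 °C and 1 h at rt. FLIPR dual-addition protocol; agonist potency derived as pEC50.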

[6] = Efflux ratio of apparent permeability across basolateral to apical over apical to basolateral membrane in human Caco-2 cells incubated for 30 mins by LC-MS/MS analysis; assay type: ADME, cell-based
[7] = target: Transient receptor potential cation channel subfamily A member 1 (Homo sapiens, UniProt O75762); test: Agonist activity at human TRPA1 expressed in HEK cells assessed as increase in menthol-induced intracellular calcium level incubated for 2 hrs by FLIPR assay; assay type: cell-based
Procedure, shortened: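 HEK cells stably expressing hTRPA1, plated at 20,000/well 24 h ahead, loaded with calcium-6 dye plus 2.5 mM probenecid for 2 h at 37 °C. First FLIPR addition: 11-point 1:3 concentration series, read for 5 min, scaled to (−)menthol 1 mM final (100% control); pEC50 fitted. Final DMSO 0.5%; run at 37 °C.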

[8] = Solubility of the compound in phospahte-buffered saline buffer at pH 7.4 incubated for 2 hrs by HPLC/UV analysis; assay type: physicochemical; conditions: phosphate-buffered saline
[9] = target: T2, Transient receptor potential cation channel subfamily M member 5 (Homo sapiens, UniProt Q9NZQ8); test: Agonist activity at human TRPM5 expressed in CHO-K1 cells maintained at 80 mV final holding potential by syncroPatch assay; assay type: cell-based; procedure, shortened: as §1
T2 sequence (Q9NZQ8 whole entry): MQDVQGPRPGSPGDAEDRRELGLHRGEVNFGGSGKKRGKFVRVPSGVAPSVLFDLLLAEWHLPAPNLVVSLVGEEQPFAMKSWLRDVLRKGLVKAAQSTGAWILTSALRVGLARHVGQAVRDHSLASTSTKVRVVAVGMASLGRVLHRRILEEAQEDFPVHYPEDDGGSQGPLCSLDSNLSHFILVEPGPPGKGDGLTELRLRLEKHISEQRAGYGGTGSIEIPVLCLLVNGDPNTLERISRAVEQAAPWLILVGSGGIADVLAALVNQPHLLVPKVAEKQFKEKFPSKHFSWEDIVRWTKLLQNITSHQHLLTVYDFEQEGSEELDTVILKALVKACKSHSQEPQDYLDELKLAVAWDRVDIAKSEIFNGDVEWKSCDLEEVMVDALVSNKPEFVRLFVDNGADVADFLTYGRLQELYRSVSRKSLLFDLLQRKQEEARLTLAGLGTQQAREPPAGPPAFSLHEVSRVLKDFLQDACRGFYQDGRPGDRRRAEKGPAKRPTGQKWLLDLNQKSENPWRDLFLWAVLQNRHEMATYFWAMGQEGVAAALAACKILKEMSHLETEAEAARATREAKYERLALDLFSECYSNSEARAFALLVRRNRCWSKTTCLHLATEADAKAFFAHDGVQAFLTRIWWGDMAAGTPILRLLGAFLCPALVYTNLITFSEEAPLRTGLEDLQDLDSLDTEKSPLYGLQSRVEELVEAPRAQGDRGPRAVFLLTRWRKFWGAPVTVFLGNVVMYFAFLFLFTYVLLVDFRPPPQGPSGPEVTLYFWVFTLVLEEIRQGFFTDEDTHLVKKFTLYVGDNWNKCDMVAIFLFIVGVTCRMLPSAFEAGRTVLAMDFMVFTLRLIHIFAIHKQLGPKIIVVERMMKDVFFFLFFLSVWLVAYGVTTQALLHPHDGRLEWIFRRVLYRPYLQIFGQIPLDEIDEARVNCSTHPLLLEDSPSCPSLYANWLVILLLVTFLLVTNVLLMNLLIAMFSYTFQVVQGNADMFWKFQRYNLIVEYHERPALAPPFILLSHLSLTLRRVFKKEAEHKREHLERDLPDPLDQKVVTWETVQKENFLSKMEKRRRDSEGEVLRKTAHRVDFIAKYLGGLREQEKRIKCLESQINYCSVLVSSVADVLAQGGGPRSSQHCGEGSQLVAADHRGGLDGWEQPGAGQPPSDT

[10] = Intrinsic clearance in human liver microsomes assessed per mg protein incubated up to 30 mins in presence of NADPH by LC-MS/MS analysis; assay type: ADME, Microsome
[11] = Apparent permeability across apical to basolateral membrane in human Caco-2 cells incubated for 30 mins by LC-MS/MS analysis; assay type: ADME, cell-based
[12] = target: Transient receptor potential cation channel subfamily M member 8 (Homo sapiens, UniProt Q7Z2W7); test: Agonist activity at human TRPM8 expressed in HEK cells assessed as increase in menthol-induced intracellular calcium level measured after 1 hr by FLIPR assay; assay type: cell-based
Procedure, shortened: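 HEK cells with stable hTRPM8, 20,000/well on poly-D-lysine plates 24 h ahead. Loaded with calcium-6 dye and 2.5 mM probenecid, 1 h at 37 °C then 1 h at rt. First-addition calcium rise scaled to (−)menthol 100 μM final (100% control); pEC50 derived from the concentration–response. Final DMSO 0.5%; assay at rt.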

[13] = target: T2, Transient receptor potential cation channel subfamily M member 5; test: Agonist activity at human TRPM5 expressed in CHO-K1 cells maintained at 80 mV final holding potential by QPatch HTX assay; assay type: cell-based
Procedure, shortened: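 Whole-cell QPatch HTX recording at rt on CHO-K1 cells with stable hTRPM5. Pipette solution HEDTA-buffered to 1 μM free Ca2+, pH 7.2. Cells held at 0 mV; 0.1 Hz protocol with steps to −80/+80 mV and a ramp. Current taken at the end of the first +80 mV step, no leak subtraction. Increase expressed relative to vehicle current (100%).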

Sequence of Transient receptor potential cation channel subfamily V member 1 (Q8NER1 whole entry): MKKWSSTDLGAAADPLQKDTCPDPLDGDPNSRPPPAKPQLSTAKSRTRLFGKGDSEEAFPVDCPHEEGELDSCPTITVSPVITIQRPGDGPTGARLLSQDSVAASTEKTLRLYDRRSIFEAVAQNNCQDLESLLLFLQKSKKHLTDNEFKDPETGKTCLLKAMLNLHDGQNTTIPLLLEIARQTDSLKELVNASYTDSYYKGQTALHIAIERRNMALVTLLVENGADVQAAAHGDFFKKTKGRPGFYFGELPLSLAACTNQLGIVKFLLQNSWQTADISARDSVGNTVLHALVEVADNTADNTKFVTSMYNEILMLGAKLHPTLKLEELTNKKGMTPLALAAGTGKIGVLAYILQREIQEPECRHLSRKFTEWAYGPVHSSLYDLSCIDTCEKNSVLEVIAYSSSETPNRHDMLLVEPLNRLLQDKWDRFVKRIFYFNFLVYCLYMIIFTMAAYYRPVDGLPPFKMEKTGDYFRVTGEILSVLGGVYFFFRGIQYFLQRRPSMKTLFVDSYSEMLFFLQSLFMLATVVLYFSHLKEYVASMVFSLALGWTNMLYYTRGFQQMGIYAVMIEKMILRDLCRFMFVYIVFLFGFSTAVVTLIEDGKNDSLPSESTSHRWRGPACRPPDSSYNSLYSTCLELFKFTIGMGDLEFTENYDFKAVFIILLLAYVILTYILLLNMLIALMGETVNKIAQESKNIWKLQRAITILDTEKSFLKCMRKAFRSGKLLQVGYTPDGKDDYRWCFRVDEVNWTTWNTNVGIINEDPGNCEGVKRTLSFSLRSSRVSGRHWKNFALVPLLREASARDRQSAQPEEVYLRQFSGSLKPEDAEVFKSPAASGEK
Sequence of Transient receptor potential cation channel subfamily M member 8 (Q7Z2W7 whole entry): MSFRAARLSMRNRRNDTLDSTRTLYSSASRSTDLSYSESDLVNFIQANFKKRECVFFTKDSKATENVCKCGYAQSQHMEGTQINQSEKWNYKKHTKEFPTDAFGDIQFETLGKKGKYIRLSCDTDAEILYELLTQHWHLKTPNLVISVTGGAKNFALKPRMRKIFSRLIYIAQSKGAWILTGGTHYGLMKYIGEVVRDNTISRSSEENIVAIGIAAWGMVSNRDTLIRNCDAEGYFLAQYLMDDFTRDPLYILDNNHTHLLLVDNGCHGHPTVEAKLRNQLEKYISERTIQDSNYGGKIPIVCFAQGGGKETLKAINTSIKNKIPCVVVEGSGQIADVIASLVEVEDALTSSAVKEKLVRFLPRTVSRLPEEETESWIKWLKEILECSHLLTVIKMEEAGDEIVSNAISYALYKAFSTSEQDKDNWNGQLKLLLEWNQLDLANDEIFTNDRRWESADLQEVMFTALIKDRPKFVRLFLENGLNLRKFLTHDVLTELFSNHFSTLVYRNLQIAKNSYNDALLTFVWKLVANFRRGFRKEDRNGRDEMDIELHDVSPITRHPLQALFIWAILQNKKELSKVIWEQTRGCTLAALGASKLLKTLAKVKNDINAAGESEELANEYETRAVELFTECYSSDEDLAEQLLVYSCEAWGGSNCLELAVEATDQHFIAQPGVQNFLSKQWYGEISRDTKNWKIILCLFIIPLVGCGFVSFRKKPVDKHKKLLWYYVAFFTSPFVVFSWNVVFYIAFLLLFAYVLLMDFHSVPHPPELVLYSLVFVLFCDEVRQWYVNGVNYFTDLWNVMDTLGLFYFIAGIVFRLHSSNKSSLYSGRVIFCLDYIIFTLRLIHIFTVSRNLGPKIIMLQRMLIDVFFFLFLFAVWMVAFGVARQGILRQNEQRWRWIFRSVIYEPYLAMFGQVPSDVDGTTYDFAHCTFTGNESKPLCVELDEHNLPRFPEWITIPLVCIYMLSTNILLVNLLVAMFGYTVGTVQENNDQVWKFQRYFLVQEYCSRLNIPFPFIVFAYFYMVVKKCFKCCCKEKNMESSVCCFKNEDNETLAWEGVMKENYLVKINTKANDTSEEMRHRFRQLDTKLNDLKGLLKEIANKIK
Sequence of Transient receptor potential cation channel subfamily M member 4 (Q8TD43 whole entry): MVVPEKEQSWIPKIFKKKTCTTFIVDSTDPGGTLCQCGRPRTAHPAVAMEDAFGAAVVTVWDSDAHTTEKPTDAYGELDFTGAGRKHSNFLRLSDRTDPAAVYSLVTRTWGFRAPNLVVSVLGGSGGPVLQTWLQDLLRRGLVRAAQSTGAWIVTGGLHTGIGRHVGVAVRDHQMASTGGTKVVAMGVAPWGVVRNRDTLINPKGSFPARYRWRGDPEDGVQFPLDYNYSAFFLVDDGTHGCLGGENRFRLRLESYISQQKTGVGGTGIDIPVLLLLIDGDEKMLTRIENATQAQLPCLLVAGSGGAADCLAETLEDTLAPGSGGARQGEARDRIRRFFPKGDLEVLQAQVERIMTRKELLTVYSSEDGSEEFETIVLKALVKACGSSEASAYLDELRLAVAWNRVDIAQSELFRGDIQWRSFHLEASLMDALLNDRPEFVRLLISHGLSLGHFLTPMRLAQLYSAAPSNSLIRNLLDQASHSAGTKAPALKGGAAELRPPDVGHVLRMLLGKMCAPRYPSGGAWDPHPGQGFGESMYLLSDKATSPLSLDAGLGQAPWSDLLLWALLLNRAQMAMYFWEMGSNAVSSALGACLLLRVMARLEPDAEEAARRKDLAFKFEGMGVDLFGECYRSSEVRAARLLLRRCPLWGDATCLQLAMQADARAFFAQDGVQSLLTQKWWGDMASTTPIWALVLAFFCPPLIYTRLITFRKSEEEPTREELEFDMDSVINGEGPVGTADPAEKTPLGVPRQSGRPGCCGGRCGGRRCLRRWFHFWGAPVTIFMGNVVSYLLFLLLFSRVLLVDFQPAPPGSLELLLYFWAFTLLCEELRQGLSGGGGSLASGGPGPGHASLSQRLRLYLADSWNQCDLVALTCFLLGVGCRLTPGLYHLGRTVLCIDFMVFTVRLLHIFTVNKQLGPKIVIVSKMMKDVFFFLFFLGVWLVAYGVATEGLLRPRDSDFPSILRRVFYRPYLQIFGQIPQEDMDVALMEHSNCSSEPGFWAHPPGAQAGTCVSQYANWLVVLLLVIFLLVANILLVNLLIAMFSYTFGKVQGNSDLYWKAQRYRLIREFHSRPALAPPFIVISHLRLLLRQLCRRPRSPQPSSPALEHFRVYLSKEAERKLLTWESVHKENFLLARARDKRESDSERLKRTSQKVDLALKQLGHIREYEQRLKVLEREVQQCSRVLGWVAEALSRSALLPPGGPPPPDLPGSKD
Sequence of Transient receptor potential cation channel subfamily A member 1 (O75762 whole entry): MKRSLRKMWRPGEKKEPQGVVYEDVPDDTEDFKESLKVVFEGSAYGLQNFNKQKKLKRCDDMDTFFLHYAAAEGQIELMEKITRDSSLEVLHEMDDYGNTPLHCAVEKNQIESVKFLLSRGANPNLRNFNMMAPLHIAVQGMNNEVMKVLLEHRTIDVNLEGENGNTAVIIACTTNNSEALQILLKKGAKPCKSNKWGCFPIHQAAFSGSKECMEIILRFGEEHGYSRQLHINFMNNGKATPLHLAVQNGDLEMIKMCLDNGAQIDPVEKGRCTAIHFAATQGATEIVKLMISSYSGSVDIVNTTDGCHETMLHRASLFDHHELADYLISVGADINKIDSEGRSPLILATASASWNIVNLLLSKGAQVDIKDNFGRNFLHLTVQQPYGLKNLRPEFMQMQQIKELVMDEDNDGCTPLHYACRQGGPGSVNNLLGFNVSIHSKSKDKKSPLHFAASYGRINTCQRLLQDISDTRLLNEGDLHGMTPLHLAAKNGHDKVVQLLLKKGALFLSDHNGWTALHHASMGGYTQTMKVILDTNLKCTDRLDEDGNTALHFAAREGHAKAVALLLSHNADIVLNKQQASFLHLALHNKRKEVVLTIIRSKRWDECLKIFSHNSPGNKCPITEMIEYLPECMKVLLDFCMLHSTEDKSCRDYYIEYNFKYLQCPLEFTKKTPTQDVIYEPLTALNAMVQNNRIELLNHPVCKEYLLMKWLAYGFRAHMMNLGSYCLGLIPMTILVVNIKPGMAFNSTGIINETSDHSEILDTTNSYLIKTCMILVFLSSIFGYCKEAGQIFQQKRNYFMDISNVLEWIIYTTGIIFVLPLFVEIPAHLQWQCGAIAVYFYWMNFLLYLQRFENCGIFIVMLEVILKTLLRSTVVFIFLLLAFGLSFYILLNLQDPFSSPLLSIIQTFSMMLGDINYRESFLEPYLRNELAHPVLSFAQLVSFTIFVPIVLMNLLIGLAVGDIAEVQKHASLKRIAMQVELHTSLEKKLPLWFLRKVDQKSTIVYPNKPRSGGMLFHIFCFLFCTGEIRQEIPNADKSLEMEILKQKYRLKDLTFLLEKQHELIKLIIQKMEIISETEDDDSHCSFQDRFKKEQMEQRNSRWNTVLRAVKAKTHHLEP

SMILES | EC50 [1] [µM] | EC50 [2] [nM] | EC50 [3] [µM] | microsomal CLint [4] [µL/min/mg] | EC50 [5] [µM] | efflux ratio at 0.5 h [6] | EC50 [7] [µM] | solubility at 2 h [8] [µM] | EC50 [9] [nM] | microsomal CLint [10] [µL/min/mg] | Papp A→B at 0.5 h [11] [×10⁻⁶ cm/s] | EC50 [12] [µM] | EC50 [13] [µM]
Cn1c(Cl)cnc1CNc1ccc2sncc2c1 | > 15.8 | 316 | > 63.1 | 446 | > 15.8 | 1.03 | > 15.8 | 215 (≈ 59.9 µg/mL) | 331 | 109 | 21.9 | > 15.8 | 
Cn1c(Cl)cnc1CNc1ccc(Cl)cc1F |  |  |  |  |  |  |  |  | 4680 |  |  |  | 6.03
